BB579 growth dn = chemicals that inhibit yeast BB579 growth in restrictive medium (lifespan-shortening candidates). 140,000 compounds, 0.51% hits. S. cerevisiae BB579 growth, OD615, 48 h. AID 804. inhibition, % at 10 µM;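 active = inhibition above a set limit, 3 SD over the mean compound inhibition, cut at about 44% in these data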
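System: Saccharomyces cerevisiae DeaD strain BB579, replicative lifespan model yeast. Buffer or medium: restrictive glucose-based CSMM-D medium. Doses: one dose, 10 µM compound with 0.25% DMSO. Timing: 4 h preincubation and 48 h exposure at 30 °C. Detection: turbidity as optical density at 615 nm. Benchmarks: amphotericin B 10 µg/mL, positive.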
Measles CPE = protection of cells from measles virus; Measles virus-infected cells, CPE protection, absorbance; protection (pct of control), % at 4 µM; 140,000 compounds, 1.5% hits; AID 841; in the data active = protection mostly above about 24%, no sharp cut-off; inactive = mostly below about 26%
RAM inhibit = yeast RAM network inhibition; 190,000 compounds, 1.8% hits; inhibition, % at 50 µM; AID 868; S. cerevisiae dse1pr::URA3 reporter, 5-FOA growth OD615, 2 d; analog-sensitive cbk1-as2 kinase mutant strain;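 active = inhibition above a set limit, 3 SD over mean compound inhibition, cut at about 8.4% in these data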;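 also: 0% = DMSO-only wells with no growth and 100% = 10 µM 1-NA-PP1 full growth; inhibition rescues growth on 5-FOA so higher OD means more RAM inhibition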
Insulin prom inh = TRM-6 insulin promoter activity inhibition. TRM-6 cells, insulin promoter-eGFP reporter, imaging; reporter expression induced with tamoxifen. inhibition, % at 2 µM. 130,000 compounds, 0.9% hits;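 active = inhibition above the mean plus 3 SD, with well images judged a real hit on visual review, cut at about 60% in these data, passing the limit was not always enough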
Mdm2 ligase inh = Mdm2 E3 ligase (human) inhibition. Q00987. cell-based MDM2 ubiquitination luciferase reporter, 2 h; 0 = plate control, 100 = twice control, blank-subtracted. signal enhancement, % at 5 µM. 210,000 compounds, 0.11% hits;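 active = signal enhancement of 30% or more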;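 also: luminescence tracks abundance of the self-degrading MDM2-luciferase fusion protein; higher signal means inhibition of MDM2 E3 ligase activity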
Target sequence (Q00987 whole entry, looked up, the tested form may be a part): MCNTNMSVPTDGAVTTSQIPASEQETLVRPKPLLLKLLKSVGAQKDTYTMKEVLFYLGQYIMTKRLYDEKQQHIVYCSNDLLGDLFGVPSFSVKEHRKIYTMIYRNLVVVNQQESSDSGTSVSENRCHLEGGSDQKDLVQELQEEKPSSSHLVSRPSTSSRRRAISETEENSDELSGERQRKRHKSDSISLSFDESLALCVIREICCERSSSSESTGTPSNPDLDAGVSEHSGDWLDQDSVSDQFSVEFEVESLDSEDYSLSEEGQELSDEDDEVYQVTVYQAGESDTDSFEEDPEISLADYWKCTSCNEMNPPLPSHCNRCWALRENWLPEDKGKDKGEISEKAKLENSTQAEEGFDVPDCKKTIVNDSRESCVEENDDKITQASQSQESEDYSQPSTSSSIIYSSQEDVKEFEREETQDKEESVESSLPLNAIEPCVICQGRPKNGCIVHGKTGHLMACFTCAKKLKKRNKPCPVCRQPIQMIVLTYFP
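Assay system: stable mammalian line carrying autodegrading MDM2–luciferase fusion reporter; Input: 2000 cells in each well; Compound dosing: single-point 5 µM; Schedule: 2 h compound exposure at 37 °C; Signal: SteadyLite luciferase luminescence after 15 min room-temperature reagent incubation; Evaluation: % luminescence enhancement versus blank-corrected plate control mean; Benchmarks: plate controls and plate blanks.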
Yeast life ext = extends the lifespan of yeast; inhibition of the nicotinamide effect, % at 10 µM; S. cerevisiae growth with nicotinamide, OD615; deaD strain in restrictive glucose medium; 130,000 compounds, 0.68% hits; AID 775;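 active = inhibition above a set limit, placed 3 SD over the median of all compounds, cut at about 26% in these data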;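 also: 0% = nicotinamide-treated wells and 100% = cells grown without nicotinamide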
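Measured by: optical density (absorbance) at 615 nm; System: modified budding yeast, DeaD strain; Medium: restrictive CSMM-D dextrose medium; Timing: 4 h preincubation then 48 h treatment at 30 °C.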
* = called active by the depositor; . = no result shown. Most compounds without a hit are left out; they make up all but 4% or so of the library.

SMILES | BB579 growth dn | Measles CPE | RAM inhibit | Insulin prom inh | Mdm2 ligase inh | Yeast life ext
Cc1ccnn2cc3c(=O)n(C)c(=O)n(C)c3c12 | 63.7* | 5.4 | 0.1 | 6.7 | -3.9 | -30.7
Cc1cc(C(N)=O)nn1-c1c(Cl)cc(Cl)cc1Cl | . | . | . | . | -5.0 | .
Cc1ccccc1CN(C)CC(=O)NC(C)CCc1ccccc1 (stereo not given) | . | . | 1.0 | . | 2.8 | .
O=C(CCC(=O)OCC(=O)c1ccc(-c2ccccc2)cc1)Nc1cccc2cccnc12 | -54.9 | 5.0 | 10.4* | -15.4 | 1.1 | -17.9
CCCOc1ccc(-c2nc(C#N)c(N3CCc4ccccc4C3)o2)cc1 | -34.6 | 4.7 | 10.7* | 31.2 | -5.8 | -6.8
CCCCOC(=O)C1=C(C)Nc2nnnn2C1c1ccc(OC)c(OC)c1OC (stereo not given) | -23.6 | 45.7* | 3.2 | -25.0 | -3.8 | 1.7
Cc1ccccc1C(=O)NC(=S)Nc1sc2c(c1C#N)CCC(C)C2 (stereo not given) | -31.6 | 58.9* | 2.3 | . | -11.7 | -15.4
Cc1ccc2nc(/C(C#N)=N/O)[nH]c2c1 | -23.9 | 2.1 | 1.8 | -13.8 | -0.8 | 11.0
CCOc1ccc(C2C(C(=O)c3ccc(C)o3)=C(O)C(=O)N2CCN2CCOCC2)cc1OC (stereo not given) | -32.4 | 11.7 | -0.5 | . | -18.9 | -3.6
Cc1nn(C)c(C)c1CN(C)S(=O)(=O)c1ccc2ccccc2c1 | -23.2 | 47.4* | 1.3 | 5.6 | -37.6 | .
O=C(O)CSc1ncnc2scc(-c3ccccc3)c12 | . | . | . | . | -2.1 | .
CC1(C)CC(=O)C(C=Nc2ccc(NC3=C(C#N)C(=O)CC(C)(C)C3)cc2)=C(O)C1 | . | . | 4.4 | . | -12.1 | .
CCn1c(SCC(=O)NCc2cccs2)nnc1-c1ccncc1 | -34.4 | 11.7 | -0.1 | -12.1 | -34.8 | -20.3
CC(C)N(Cc1cn[nH]c1-c1ccc(-c2ccccc2)cc1)Cc1nccn1C | . | . | 0.4 | -100.0 | -5.4 | .
O=C(CCSc1nnc(-c2ccncc2)o1)Nc1ccccc1Cl | -28.6 | 29.9* | 0.3 | 31.0 | -15.1 | -13.5
O=C(O)C1=C[C@H](c2ccc(C(F)(F)F)cc2)C[C@H](OCc2ccc(CO)cc2)O1 | . | . | -0.1 | . | . | .
CCc1cccc(C)c1NC(=S)NCc1ccc2[nH]c(C)cc2c1 | 53.7* | 4.5 | 5.4 | 70.7* | . | -1.6
CC(=O)Nc1cccc(NC(=O)Nc2ccc(C(C)=O)cc2)c1 | -88.3 | 43.9* | 1.1 | 6.2 | -6.1 | -11.1
O=S(=O)(Nc1cccnc1Cl)c1ccc2c(c1)OCCO2 | -9.9 | 33.3* | -0.3 | -4.7 | -15.4 | 8.2
CCOC(=O)c1cc(NC(=O)c2c(C)noc2C)cc(C(=O)OCC)c1 | -37.4 | 4.5 | 7.8 | 65.8 | -11.1 | 5.5
C=CCn1c(COc2ccccc2)nnc1SCC(=O)Nc1ccc2c(c1)OCCO2 | -16.3 | 3.1 | 4.4 | -92.3 | -6.2 | -1.6
COc1ccc(C)cc1NC(=O)CSc1nnc(COc2ccc(Cl)cc2)n1Cc1ccco1 | -28.5 | . | 9.7* | -141.7 | -25.1 | -8.7
CC1=C(C(=O)OCc2ccc(C)cc2)C(c2ccc(O)c([N+](=O)[O-])c2)NC(=O)N1 (stereo not given) | . | . | 8.4 | 88.9* | 6.7 | .
CC(NC(=S)Nc1ccc(S(=O)(=O)N2CCOCC2)cc1)C1CC2CCC1C2 (stereo not given) | -0.8 | 14.9 | 3.3 | 0.0 | 9.7 | -2.0
CCN(CC)CCN(C(=O)Cn1nnc(-c2ccc(C)o2)n1)C(C(=O)NC(C)(C)C)c1cccs1 (stereo not given) | . | . | 2.6 | -21.9 | -18.1 | .
COc1ccc2nc(C)cc(N3CC(C)OC(C)C3)c2c1 (stereo not given) | -48.9 | 26.6* | 0.3 | 90.9* | 3.3 | -3.9
COc1ccc(CCNC(=O)CSc2cn(Cc3cccc(C)c3)c3ccccc23)cc1OC | -45.4 | 4.4 | 6.3 | -95.0 | . | 14.8
O=C(CSC(=S)N1CCOCC1)N1N=CCC1c1ccccc1 (stereo not given) | 25.5 | 35.4* | -0.1 | -20.7 | -10.7 | -6.5
CCCCCCCCn1c(=O)c(C(=O)OCC)c(O)c2ccccc21 | 16.2 | 17.6 | 0.5 | 8.3 | -0.6 | 39.1*
